Active and inactive are the calls of the source. The rule behind the calls is not given here.
What was measured:
[1] = organism: Mus musculus; assay: Binding affinity to prostanoid receptor in [8-14C]-adenine-treated CD-1 mouse ovary assessed as increase in c-AMP production at 0.1 ug/mL after 30 mins by paper chromatographic analysis in presence of phosphodiesterase inhibitor theophylline; assay type: tissue-based; conditions: Female gonad
How it was run: (§1)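 Virgin CD-1 female mice over 70 days old; three ovaries (15-25 mg), denuded of fat, preincubated 1 h at 37 °C in 2 ml aerated Krebs–Ringer phosphate pH 7.2 with 1 μCi adenine-8-14C. Theophylline (0.2 ml of 0.05 M stock) and compound in Me2SO then added, 30 min at 37 °C. Stopped with trichloroacetic acid; cAMP-14C isolated, paper chromatography; expressed as fold over untreated ovaries.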

[2] = organism: Mus musculus; assay: Binding affinity to prostanoid receptor in [8-14C]-adenine-treated CD-1 mouse ovary assessed as increase in c-AMP production at 0.01 ug/mL after 30 mins by paper chromatographic analysis in presence of phosphodiesterase inhibitor theophylline; assay type: tissue-based; conditions: Female gonad; how it was run: as §1
[3] = organism: Mus musculus; assay: Binding affinity to prostanoid receptor in [8-14C]-adenine-treated CD-1 mouse ovary assessed as increase in c-AMP production at 10 ug/mL after 30 mins by paper chromatographic analysis in presence of phosphodiesterase inhibitor theophylline; assay type: tissue-based; conditions: Female gonad; how it was run: as §1
[4] = organism: Rattus norvegicus; assay: Binding affinity to prostanoid receptor in Holtzman rat lipocytes assessed as compound equivalent to 1 ng cold PGE1 in displacing [3H]-PGE1 from receptor after 30 mins; assay type: cell-based; conditions: in the assay text read “after 60 mins” for “after 30 mins”
How it was run: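 Test compound at appropriate concentrations incubated with 0.4 ng [3H]-PGE1 and 125 μg rat lipocyte binding preparation for 60 min at 37 °C. Bound [3H]-PGE1 then measured.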

[5] = organism: Mus musculus; assay: Binding affinity to prostanoid receptor in [8-14C]-adenine-treated CD-1 mouse ovary assessed as increase in c-AMP production at 0.05 ug/mL after 30 mins by paper chromatographic analysis in presence of phosphodiesterase inhibitor theophylline; assay type: tissue-based; conditions: Female gonad; how it was run: as §1
[6] = organism: Mus musculus; assay: Binding affinity to prostanoid receptor in [8-14C]-adenine-treated CD-1 mouse ovary assessed as increase in c-AMP production at 1 ug/mL after 30 mins by paper chromatographic analysis in presence of phosphodiesterase inhibitor theophylline; assay type: tissue-based; conditions: Female gonad; how it was run: as §1
[7] = organism: Mus musculus; assay: Binding affinity to prostanoid receptor in [8-14C]-adenine-treated CD-1 mouse ovary assessed as increase in c-AMP production at 100 ug/mL after 30 mins by paper chromatographic analysis in presence of phosphodiesterase inhibitor theophylline; assay type: tissue-based; conditions: Female gonad; how it was run: as §1
[8] = organism: Mus musculus; assay: Binding affinity to prostanoid receptor in [8-14C]-adenine-treated CD-1 mouse ovary assessed as increase in c-AMP production at 25 ug/mL after 30 mins by paper chromatographic analysis in presence of phosphodiesterase inhibitor theophylline; assay type: tissue-based; conditions: Female gonad; how it was run: as §1
[9] = biological target: T1, 15-hydroxyprostaglandin dehydrogenase [NAD(+)] (Homo sapiens, UniProt P15428); assay: Stability of the compound assessed as prostaglandin 15-hydroxydehydrogenase (unknown origin)-mediated metabolite formation; assay type: ADME
T1 sequence (P15428 whole entry): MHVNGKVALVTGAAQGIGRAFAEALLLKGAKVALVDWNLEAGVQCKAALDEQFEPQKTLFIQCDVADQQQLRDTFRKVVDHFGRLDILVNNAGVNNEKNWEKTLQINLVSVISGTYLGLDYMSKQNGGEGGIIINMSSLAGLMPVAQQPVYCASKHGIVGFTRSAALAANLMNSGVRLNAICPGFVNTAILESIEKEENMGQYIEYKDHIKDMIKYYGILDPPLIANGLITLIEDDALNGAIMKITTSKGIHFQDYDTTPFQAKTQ

[10] = organism: Mus musculus; assay: Binding affinity to prostanoid receptor in [8-14C]-adenine-treated CD-1 mouse ovary assessed as increase in c-AMP production at 50 ug/mL after 30 mins by paper chromatographic analysis in presence of phosphodiesterase inhibitor theophylline; assay type: tissue-based; conditions: Female gonad; how it was run: as §1
[11] = organism: Mus musculus; assay: Binding affinity to prostanoid receptor in [8-14C]-adenine-treated CD-1 mouse ovary assessed as increase in c-AMP production at 200 ug/mL after 30 mins by paper chromatographic analysis in presence of phosphodiesterase inhibitor theophylline; assay type: tissue-based; conditions: Female gonad; how it was run: as §1
[12] = system: Cavia porcellus; assay: Inhibition of collagen-induced platelet aggregation in po dosed guinea pig; assay type: functional
How it was run: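 Test compound given orally to guinea pigs. Collagen-induced platelet aggregation then measured. Potency expressed as ED50 in mg/kg.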

[13] = system: Cavia porcellus; assay: Inhibition of collagen-induced platelet aggregation in ip dosed guinea pig; assay type: functional
[14] = system: Canis familiaris; assay: Renal vasodilatory activity in dog assessed as increase in renal blood flow administered through infusion into renal artery; assay type: functional, organism-based; conditions: Canis lupus familiaris; Kidney
[15] = system: Canis familiaris; assay: Renal vasodilatory activity in dog assessed as increase in renal blood flow at 0.5 mg/kg/min, iv administered as infusion relative to control; assay type: functional, Canis lupus familiaris, Kidney
How it was run: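 Anesthetized dogs given intravenous infusion of 0.5 mg/kg/min. Renal blood flow measured electromagnetically in a single kidney. Read-out is the maximum increase above the control flow value.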

Row | SMILES | fold change (FC) [3] | Activity [4] | fold change (FC) [7] | fold change (FC) [8] | Stability [9] | other results
1 | CCCCC[C@H](O)/C=C/[C@H]1[C@H](O)CC(=O)[C@@H]1C/C=C\CCCC(=O)O | 80 | 1.4 ngequiv |  |  |  | fold change (FC) [1]: 57; fold change (FC) [2]: 14; fold change (FC) [5]: 35; fold change (FC) [6]: 75
2 | CCCCC[C@@H](O)CCCC(CCCCCCC(=O)O)C(C)=O (some centres undefined) | 5 | 2.1 µgequiv | 19 | 12 | Stable | 
3 | CCCCCCCC(O)CCCC(CCCCCCC(=O)O)C(C)=O (centres undefined) | 19 | 6.6 µgequiv | 39 | 37 | Stable | 
4 | CCCCCC(O)CCCC(CCCCCCC(=O)O)C(=O)CC (centres undefined) | 6 | 2.4 µgequiv | 26 | 17 | Stable | 
5 | CCCCCC[C@@H](O)C/C=C/CCCCCCCC(=O)O |  |  | 2 |  |  | fold change (FC) [10]: 2; fold change (FC) [11]: 1
6 | CCCCCC(O)CCCC(CCCCCCC(=O)O)C(C)O (centres undefined) | 15 | 2.5 µgequiv | 33 | 25 | Stable | 
7 | CCCCCCC(O)CCC(CCCCCCC(=O)O)C(C)=O (centres undefined) | 5 | 41 µgequiv | 11 |  | Stable | 
8 | CC(=O)C(CC#CC1(O)CCCCC1)CCCCCCC(=O)O (centres undefined) |  |  | 1 | 1 | Stable | 
9 | CCCCCC(C)(O)CCCC(CCCCCCC(=O)O)C(C)=O (centres undefined) | 4 | 0.4 µgequiv | 11 | 9 | Stable | 
10 | CCCCCC(O)CCCC(CO)CCCCCCC(=O)O (centres undefined) | 8 | 4.6 µgequiv | 18 | 9 | Stable | 
11 | CC(=O)C(CCCCCCCCCO)CCCCCCC(=O)O (centres undefined) | 1 | > 125 µgequiv | 1 | 1 | Stable | 
12 | CCCCCC(O)C#CCC(CCCCCCC(=O)O)C(C)=O (centres undefined) | 2 |  | 7 | 4 | Stable | 
13 | CCCCC(O)CCCCC(CCCCCCC(=O)O)C(C)=O (centres undefined) | 9 | 2.1 µgequiv | 20 | 9 | Stable | 
14 | CCCCCC(=O)CCCC(CCCCCCC(=O)O)C(C)=O (centres undefined) | 2 | 7 µgequiv | 9 | 4 | Stable | 
15 | CC(=O)C(CCCCCCC(=O)O)CCCC1(O)CCCCC1 (centres undefined) | 1 | > 125 µgequiv | 4 | 3 | Stable | 
16 | CCCCCC(O)CCCC(CCCCCCC(=O)O)C(C)=O (mixture of isomers) [listing 1 of 2 here] | 11 | 1.7 µgequiv | 23 | 14 |  | fold change (FC) [10]: 16; fold change (FC) [6]: 2; fold change (FC) [11]: 16
17 | CCCCCC(O)CCCC(CCCCCCC(=O)O)C(C)=O (racemic) | 7 |  | 23 | 19 |  | 
18 | CCCCC[C@H](O)CCCC(CCCCCCC(=O)O)C(C)=O (some centres undefined) | 19 | 3.2 µgequiv | 29 | 25 | Stable | 
19 | CCCCC[C@@H](O)C#CCC(CCCCCCC(=O)O)C(C)=O (some centres undefined) | 2 |  | 3 | 3 | Stable | 
20 | CCCCC[C@H](O)/C=C/[C@H]1[C@H](O)CC(=O)[C@@H]1CCCCCCC(=O)O [ALPROSTADIL] |  |  |  |  |  | fold change (FC) [1]: 25; fold change (FC) [2]: 8; inhibition [12]: inactive; fold change (FC) [5]: 29; fold change (FC) [6]: 54; ED50 [13]: 0.02 mg/kg; Activity [14]: Active
21 | CCCC(O)CCCCCC(CCCCCCC(=O)O)C(C)=O (centres undefined) | 4 | 65 µgequiv | 8 | 4 | Stable | 
22 | CC(=O)C(CCCCCCC(=O)O)CCCC(O)CCc1ccccc1 (centres undefined) | 1 |  | 2 | 1 | Stable | 
23 | CC(=O)C(CCCCCCC(=O)O)CCCC(C)O (centres undefined) |  | > 100 µgequiv | 1 | 1 | Stable | 
24 | CCCCCC(O)/C=C/CC(CCCCCCC(=O)O)C(C)=O (centres undefined) | 2 | 3.2 µgequiv | 14 | 8 | Stable | 
25 | CCCCC[C@H](O)C#CCC(CCCCCCC(=O)O)C(C)=O (some centres undefined) | 3 |  |  | 7 | Stable | 
26 | CCCCCC(O)CCCC(CCCCCCC(=O)O)C(C)=O (mixture of isomers) [listing 2 of 2 here] |  |  |  |  | Stable | Activity [15]: 92 mL/min; ED50 [12]: 6.5 mg/kg
27 | CC(=O)C(CCCCO)CCCCCCC(=O)O (centres undefined) |  | 450 µgequiv | 1 | 1 | Stable | 
